Assay results from ChEMBL document CHEMBL4014276, “Diphenylurea derivatives for combating methicillin- and vancomycin-resistant Staphylococcus aureus” (Eur J Med Chem, 2017).
≈ marks a conversion by molar mass, not a printed value. Calls of active or inactive are those of the source. The calls are words filed in the database; no cut-off is given here.

Tests used:
Staphylococcus aureus [1] = test: Antibacterial activity against methicillin-resistant Staphylococcus aureus USA300 NRS384 clinical isolate after 20 hrs by broth microdilution method; assay type: functional; details: USA300 NRS384, 20 h
Summary of the method: (§1)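 CLSI broth microdilution in cation-adjusted Mueller Hinton broth; compounds serially diluted, triplicate samples; 37 °C, 20 h. MIC read visually as lowest concentration with no visible growth; mean of triplicate determinations reported.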

Staphylococcus aureus [2] = test: Bactericidal activity against methicillin-resistant Staphylococcus aureus USA400 NRS123 clinical isolate assessed as disruption of bacterial membrane by measuring leakage of 260 nM absorbing material at 5 times MIC after 30 mins by spectrophotometric method; assay type: functional
Staphylococcus aureus [3] = test: Antibacterial activity against methicillin-resistant Staphylococcus aureus USA200 NRS383 clinical isolate after 20 hrs by broth microdilution method; assay type: functional; details: USA200 NRS383, 20 h; summary of the method: as §1
[4] = Half life in naive Sprague-Dawley rat at 50 mg/kg ,po administered via gavage by LC-MS/MS method; assay type: ADME, organism-based; details: in vivo
Summary of the method: (§2)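 Male naïve rats, three animals; single oral gavage dose in 5% ethanol, 45% PEG 400, 50% water. Blood drawn into EDTA-K2 tubes over 24 h post dose; plasma protein-precipitated with acetonitrile, parent quantified by LC/MS/MS.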

[5] = Intrinsic clearance in human liver microsomes in presence of NADPH by LC-MS/MS method; assay type: ADME, microsome; details: read-out: CLH
[6] = Tmax in naive Sprague-Dawley rat at 50 mg/kg ,po administered via gavage by LC-MS/MS method; assay type: ADME, organism-based; details: in vivo; summary of the method: as §2
[7] = Apparent permeability across apical to basolateral side in human Caco2 cells at 10 uM after 2 hrs by LC-MS/MS method; assay type: ADME, cell-based; details: Caco-2
Staphylococcus aureus [8] = test: Bactericidal activity against methicillin-resistant Staphylococcus aureus USA400 NRS123 clinical isolate assessed as disruption of bacterial membrane by measuring leakage of 280 nM absorbing material at 5 times MIC after 30 mins by spectrophotometric method; assay type: functional
Staphylococcus aureus [9] = test: Antibacterial activity against methicillin-resistant Staphylococcus aureus USA400 NRS123 clinical isolate after 20 hrs by broth microdilution method; assay type: functional; details: USA400 NRS123, 20 h; summary of the method: as §1
Staphylococcus aureus [10] = test: Bactericidal activity against methicillin-resistant Staphylococcus aureus USA400 assessed as time required to reduce log10CFU of bacterial load at 4 times MIC by time kill assay; assay type: functional
Staphylococcus aureus [11] = test: Antibacterial activity against methicillin-resistant Staphylococcus aureus USA100 NRS382 clinical isolate preincubated followed by bacterial subculturing for 2 weeks; assay type: functional
Staphylococcus aureus [12] = test: Bactericidal activity against vancomycin-resistant Staphylococcus aureus VRSA4 after 18 hrs by broth microdilution method; assay type: functional; details: VRSA4, 18 h
Summary of the method: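 From MIC wells without visible growth, 5 uL spotted onto Tryptic soy agar, incubated 37 °C for at least 18 h; MBC taken as lowest concentration giving 99.9% growth inhibition.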

C/C(=N\NC(=N)N)c1ccc(NC(=O)Nc2ccc(OC3CCCCCC3)cc2)cc1
MIC (Staphylococcus aureus [1]): 2 µg/mL (≈ 4.73 µM)
Activity (Staphylococcus aureus [2]): inactive
MIC (Staphylococcus aureus [3]): 2 µg/mL (≈ 4.73 µM)
half-life [4]: 16 h
microsomal CLint [5]: 33.9 µL/min/mg
Tmax [6]: 9.33 h
Papp A→B at 2 h, 10 µM [7]: 0.039 ×10⁻⁶ cm/s
Activity (Staphylococcus aureus [8]): inactive
MIC (Staphylococcus aureus [9]): 4 µg/mL (≈ 9.47 µM)
Time (Staphylococcus aureus [10]): <=4 hr
Activity (Staphylococcus aureus [11]): Active
MBC (Staphylococcus aureus [12]): 4 µg/mL (≈ 9.47 µM)
